ChEMBL document CHEMBL1156877, “Discovery of 6-benzyloxyquinolines as c-Met selective kinase inhibitors” (Bioorg Med Chem Lett, 2010)
pIC50: −log10 of the molar value.

Experiments:
[1] = molecular target: Hepatocyte growth factor receptor (Homo sapiens, UniProt P08581); assay: Inhibition of recombinant c-Met by TR-FRET assay
[2] = molecular target: Vascular endothelial growth factor receptor 2 (Homo sapiens, UniProt P35968); assay: Inhibition of recombinant KDR by TR-FRET assay
Procedure, shortened: (§1)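 Recombinant tyrosine kinase incubated with test compound and substrate peptide/ATP for 90 min at 30 °C; enzyme amount, ATP level, substrate and cation vary by kinase. Reaction stopped, then TR-FRET reagent with europium-labelled anti-phospho-substrate antibody added for 5 min at room temperature; substrate phosphorylation read as time-resolved fluorescence.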

[3] = molecular target: Proto-oncogene tyrosine-protein kinase Src (Homo sapiens, UniProt P12931); assay: Inhibition of recombinant Src by TR-FRET assay; procedure, shortened: as §1
[4] = molecular target: T1, Tyrosine-protein kinase receptor UFO (Homo sapiens, UniProt P30530); assay: Inhibition of recombinant AXL by TR-FRET assay; procedure, shortened: as §1
T1 sequence (P30530 whole entry): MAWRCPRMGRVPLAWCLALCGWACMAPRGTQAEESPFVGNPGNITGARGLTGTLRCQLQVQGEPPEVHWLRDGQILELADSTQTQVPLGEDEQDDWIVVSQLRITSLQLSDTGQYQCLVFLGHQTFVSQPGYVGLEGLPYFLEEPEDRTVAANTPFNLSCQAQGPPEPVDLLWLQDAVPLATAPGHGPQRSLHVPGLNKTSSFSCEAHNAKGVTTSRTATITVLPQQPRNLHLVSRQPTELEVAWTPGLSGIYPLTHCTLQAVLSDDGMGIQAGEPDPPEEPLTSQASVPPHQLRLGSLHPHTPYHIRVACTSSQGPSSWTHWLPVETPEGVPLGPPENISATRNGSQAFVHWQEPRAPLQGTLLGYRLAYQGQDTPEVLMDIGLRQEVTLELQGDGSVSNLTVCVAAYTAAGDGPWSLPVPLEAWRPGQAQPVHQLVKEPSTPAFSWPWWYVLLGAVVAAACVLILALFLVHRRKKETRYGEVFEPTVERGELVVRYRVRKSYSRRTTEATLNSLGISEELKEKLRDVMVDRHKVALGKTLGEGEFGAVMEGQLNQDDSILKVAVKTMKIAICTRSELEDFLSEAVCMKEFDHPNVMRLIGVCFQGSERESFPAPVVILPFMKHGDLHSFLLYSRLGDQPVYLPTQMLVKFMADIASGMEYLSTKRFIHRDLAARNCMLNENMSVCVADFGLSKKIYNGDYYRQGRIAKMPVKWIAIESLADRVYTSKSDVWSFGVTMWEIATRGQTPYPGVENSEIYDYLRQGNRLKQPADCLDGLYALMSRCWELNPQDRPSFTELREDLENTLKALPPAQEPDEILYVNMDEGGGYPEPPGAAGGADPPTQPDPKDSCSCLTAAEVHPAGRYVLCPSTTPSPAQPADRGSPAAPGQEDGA

Ephrin type-A receptor 2 = Ephrin type-A receptor 2 (Homo sapiens, UniProt P29317); assay: Inhibition of recombinant EphA2 by TR-FRET assay; procedure, shortened: as §1
[5] = molecular target: Macrophage-stimulating protein receptor (Homo sapiens, UniProt Q04912); assay: Inhibition of recombinant RON by TR-FRET assay; procedure, shortened: as §1
[6] = molecular target: Leukocyte tyrosine kinase receptor (Homo sapiens, UniProt P29376); assay: Inhibition of recombinant LTK by TR-FRET assay; procedure, shortened: as §1
[7] = molecular target: Fibroblast growth factor receptor 2 (Homo sapiens, UniProt P21802); assay: Inhibition of recombinant FGFR2 by TR-FRET assay; procedure, shortened: as §1
[8] = molecular target: T2, Receptor-type tyrosine-protein kinase FLT3 (Homo sapiens, UniProt P36888); assay: Inhibition of recombinant Flt3 by TR-FRET assay; procedure, shortened: as §1
T2 sequence (P36888 whole entry): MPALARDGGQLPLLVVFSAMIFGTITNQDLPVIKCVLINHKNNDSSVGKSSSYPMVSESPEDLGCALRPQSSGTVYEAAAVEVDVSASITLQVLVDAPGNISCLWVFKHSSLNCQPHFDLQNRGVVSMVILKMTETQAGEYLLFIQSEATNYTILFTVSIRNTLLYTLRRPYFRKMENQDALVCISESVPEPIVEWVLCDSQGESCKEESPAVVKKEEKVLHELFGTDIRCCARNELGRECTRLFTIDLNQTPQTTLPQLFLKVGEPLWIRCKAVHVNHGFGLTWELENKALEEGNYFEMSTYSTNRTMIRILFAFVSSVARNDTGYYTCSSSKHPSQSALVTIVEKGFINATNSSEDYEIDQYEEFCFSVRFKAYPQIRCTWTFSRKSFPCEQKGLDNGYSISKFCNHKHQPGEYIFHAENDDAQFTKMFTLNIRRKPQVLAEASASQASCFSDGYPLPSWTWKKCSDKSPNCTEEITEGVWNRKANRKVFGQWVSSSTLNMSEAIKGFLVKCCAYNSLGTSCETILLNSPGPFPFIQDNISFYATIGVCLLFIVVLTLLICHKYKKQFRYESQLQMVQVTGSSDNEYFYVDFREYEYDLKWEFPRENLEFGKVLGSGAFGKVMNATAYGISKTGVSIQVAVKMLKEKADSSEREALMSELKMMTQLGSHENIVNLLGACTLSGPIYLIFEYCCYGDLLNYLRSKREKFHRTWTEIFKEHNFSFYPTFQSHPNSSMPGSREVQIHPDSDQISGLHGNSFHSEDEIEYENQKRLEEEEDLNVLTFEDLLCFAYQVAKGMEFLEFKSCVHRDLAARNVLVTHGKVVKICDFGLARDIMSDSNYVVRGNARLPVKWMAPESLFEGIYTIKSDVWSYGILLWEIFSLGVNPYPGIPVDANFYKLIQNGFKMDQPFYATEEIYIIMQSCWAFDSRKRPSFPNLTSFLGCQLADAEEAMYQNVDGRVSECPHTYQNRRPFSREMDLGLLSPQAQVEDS

[9] = molecular target: Tyrosine-protein kinase Fyn (Homo sapiens, UniProt P06241); assay: Inhibition of recombinant Fyn by TR-FRET assay; procedure, shortened: as §1
[10] = molecular target: Insulin-like growth factor 1 receptor (Homo sapiens, UniProt P08069); assay: Inhibition of recombinant IGF1R by TR-FRET assay; procedure, shortened: as §1
[11] = molecular target: Tyrosine-protein kinase Lck (Homo sapiens, UniProt P06239); assay: Inhibition of recombinant LCK by TR-FRET assay
[12] = molecular target: Mast/stem cell growth factor receptor Kit (Homo sapiens, UniProt P10721); assay: Inhibition of recombinant Kit by TR-FRET assay; procedure, shortened: as §1
[13] = Inhibition of recombinant PDGFR by TR-FRET assay; procedure, shortened: as §1
[14] = molecular target: Tyrosine-protein kinase Yes (Homo sapiens, UniProt P07947); assay: Inhibition of recombinant YES by TR-FRET assay; procedure, shortened: as §1
[15] = molecular target: Protein-tyrosine kinase 6 (Homo sapiens, UniProt Q13882); assay: Inhibition of recombinant BRK by TR-FRET assay; procedure, shortened: as §1
[16] = molecular target: Tyrosine-protein kinase ABL1 (Homo sapiens, UniProt P00519); assay: Inhibition of recombinant Abl by TR-FRET assay; procedure, shortened: as §1
Aurora kinase A = molecular target: T3, Aurora kinase A (Homo sapiens, UniProt O14965); assay: Inhibition of recombinant Aurora A by IMAP assay
T3 sequence (O14965 whole entry): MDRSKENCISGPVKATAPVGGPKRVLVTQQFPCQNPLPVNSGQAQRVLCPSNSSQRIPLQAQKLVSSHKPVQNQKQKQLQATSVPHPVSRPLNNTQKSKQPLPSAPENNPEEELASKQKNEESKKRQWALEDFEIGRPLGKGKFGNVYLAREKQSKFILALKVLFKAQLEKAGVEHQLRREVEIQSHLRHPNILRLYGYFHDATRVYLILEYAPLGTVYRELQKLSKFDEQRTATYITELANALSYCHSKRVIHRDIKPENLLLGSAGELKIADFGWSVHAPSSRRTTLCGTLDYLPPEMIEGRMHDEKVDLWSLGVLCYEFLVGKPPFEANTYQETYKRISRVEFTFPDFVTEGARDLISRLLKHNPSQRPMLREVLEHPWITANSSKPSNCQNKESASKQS
Procedure, shortened: (§2)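 Recombinant enzyme mixed with test compound and substrate peptide/ATP solution, incubated 90 min at 30 °C; enzyme quantity, ATP, substrate and cation set per kinase. IMAP reagent then added for 5 min at room temperature, and peptide phosphorylation quantified by fluorescence polarization.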

[17] = Inhibition of recombinant PKA by IMAP assay; procedure, shortened: as §2
[18] = molecular target: RAC-alpha serine/threonine-protein kinase (Homo sapiens, UniProt P31749); assay: Inhibition of recombinant AKT1 by IMAP assay; procedure, shortened: as §2
[19] = molecular target: Cyclin-dependent kinase 1 (Homo sapiens, UniProt P06493); assay: Inhibition of recombinant CDK1 by IMAP assay; procedure, shortened: as §2
[20] = molecular target: T4, Protein kinase C beta type (Homo sapiens, UniProt P05771); assay: Inhibition of recombinant PKCbeta1 by IMAP assay; procedure, shortened: as §2
[21] = molecular target: Cyclin-dependent kinase 2 (Homo sapiens, UniProt P24941); assay: Inhibition of recombinant CDK2 by IMAP assay; procedure, shortened: as §2
[22] = molecular target: T4, Protein kinase C beta type; assay: Inhibition of recombinant PKCbeta2 by IMAP assay; procedure, shortened: as §2
[23] = Solubility in fasted state simulated intestinal fluid; assay type: physicochemical
Insulin receptor = Insulin receptor (Homo sapiens, UniProt P06213); assay: Inhibition of recombinant InsR by TR-FRET assay
[24] = molecular target: Protein kinase C alpha type (Homo sapiens, UniProt P17252); assay: Inhibition of recombinant PKCalpha by IMAP assay; procedure, shortened: as §2
MKN-45 = assay: Cytotoxicity against human MKN45 cells after 96 hrs by WST8 assay; assay type: functional, cell-based; conditions: MKN-45, 96 h
Procedure, shortened: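 Tumour cells exposed to a range of compound concentrations for 96 h; cytotoxicity read with WST-8 cell counting kit.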

Vascular endothelial growth factor receptor 2, sequence (P35968 whole entry): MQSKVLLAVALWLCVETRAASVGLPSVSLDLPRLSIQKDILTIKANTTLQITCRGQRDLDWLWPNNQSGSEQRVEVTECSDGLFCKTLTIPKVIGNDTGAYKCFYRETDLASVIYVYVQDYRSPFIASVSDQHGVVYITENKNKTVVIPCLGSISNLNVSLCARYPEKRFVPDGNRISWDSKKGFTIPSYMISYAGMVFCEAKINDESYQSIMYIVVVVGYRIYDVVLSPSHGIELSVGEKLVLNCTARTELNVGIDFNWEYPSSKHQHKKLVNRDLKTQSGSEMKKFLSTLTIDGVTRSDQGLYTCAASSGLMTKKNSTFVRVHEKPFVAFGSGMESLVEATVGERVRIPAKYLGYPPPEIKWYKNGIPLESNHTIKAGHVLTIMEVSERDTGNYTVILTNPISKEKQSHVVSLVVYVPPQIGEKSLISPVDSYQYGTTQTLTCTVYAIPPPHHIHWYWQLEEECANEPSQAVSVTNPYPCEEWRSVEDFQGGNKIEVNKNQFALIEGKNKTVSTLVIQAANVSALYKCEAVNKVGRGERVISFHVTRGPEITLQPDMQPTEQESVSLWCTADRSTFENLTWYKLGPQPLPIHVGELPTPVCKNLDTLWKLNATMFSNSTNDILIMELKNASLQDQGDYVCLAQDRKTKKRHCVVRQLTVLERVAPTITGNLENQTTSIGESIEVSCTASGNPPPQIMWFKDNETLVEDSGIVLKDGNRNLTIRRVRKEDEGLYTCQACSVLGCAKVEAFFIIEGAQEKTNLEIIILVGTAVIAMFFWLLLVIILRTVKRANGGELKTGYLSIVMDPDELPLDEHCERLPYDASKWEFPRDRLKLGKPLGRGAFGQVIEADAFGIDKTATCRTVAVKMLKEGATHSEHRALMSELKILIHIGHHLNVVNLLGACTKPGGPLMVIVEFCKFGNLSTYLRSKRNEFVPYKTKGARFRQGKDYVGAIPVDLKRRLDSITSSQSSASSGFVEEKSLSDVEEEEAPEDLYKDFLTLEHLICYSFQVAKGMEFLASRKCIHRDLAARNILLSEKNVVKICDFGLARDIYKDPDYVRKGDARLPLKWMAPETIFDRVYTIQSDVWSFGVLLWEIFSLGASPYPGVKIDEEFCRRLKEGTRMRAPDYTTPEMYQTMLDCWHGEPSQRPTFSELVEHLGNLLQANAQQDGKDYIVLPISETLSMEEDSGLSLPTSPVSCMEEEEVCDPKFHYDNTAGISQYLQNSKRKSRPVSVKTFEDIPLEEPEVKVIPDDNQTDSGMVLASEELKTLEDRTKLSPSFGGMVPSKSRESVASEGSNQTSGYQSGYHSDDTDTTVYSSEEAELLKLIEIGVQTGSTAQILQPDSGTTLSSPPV
T4 sequence (P05771 whole entry): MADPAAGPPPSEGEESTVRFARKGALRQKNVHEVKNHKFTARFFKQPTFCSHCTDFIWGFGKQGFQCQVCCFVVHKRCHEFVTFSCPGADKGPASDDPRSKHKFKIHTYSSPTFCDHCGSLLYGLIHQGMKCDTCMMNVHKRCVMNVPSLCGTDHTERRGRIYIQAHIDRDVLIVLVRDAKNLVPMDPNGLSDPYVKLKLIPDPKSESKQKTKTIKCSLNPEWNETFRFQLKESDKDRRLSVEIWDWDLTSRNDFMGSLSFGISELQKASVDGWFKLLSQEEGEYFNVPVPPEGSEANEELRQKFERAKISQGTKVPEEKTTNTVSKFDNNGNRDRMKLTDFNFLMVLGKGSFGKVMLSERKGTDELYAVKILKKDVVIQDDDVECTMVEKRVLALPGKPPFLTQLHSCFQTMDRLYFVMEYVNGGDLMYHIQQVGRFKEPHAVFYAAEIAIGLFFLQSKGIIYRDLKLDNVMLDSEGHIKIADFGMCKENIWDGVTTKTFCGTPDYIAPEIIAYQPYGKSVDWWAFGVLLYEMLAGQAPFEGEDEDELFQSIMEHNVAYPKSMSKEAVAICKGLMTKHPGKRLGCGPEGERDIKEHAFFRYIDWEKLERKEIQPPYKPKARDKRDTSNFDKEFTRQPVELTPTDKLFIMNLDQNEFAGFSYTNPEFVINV
Hepatocyte growth factor receptor, sequence (P08581 whole entry): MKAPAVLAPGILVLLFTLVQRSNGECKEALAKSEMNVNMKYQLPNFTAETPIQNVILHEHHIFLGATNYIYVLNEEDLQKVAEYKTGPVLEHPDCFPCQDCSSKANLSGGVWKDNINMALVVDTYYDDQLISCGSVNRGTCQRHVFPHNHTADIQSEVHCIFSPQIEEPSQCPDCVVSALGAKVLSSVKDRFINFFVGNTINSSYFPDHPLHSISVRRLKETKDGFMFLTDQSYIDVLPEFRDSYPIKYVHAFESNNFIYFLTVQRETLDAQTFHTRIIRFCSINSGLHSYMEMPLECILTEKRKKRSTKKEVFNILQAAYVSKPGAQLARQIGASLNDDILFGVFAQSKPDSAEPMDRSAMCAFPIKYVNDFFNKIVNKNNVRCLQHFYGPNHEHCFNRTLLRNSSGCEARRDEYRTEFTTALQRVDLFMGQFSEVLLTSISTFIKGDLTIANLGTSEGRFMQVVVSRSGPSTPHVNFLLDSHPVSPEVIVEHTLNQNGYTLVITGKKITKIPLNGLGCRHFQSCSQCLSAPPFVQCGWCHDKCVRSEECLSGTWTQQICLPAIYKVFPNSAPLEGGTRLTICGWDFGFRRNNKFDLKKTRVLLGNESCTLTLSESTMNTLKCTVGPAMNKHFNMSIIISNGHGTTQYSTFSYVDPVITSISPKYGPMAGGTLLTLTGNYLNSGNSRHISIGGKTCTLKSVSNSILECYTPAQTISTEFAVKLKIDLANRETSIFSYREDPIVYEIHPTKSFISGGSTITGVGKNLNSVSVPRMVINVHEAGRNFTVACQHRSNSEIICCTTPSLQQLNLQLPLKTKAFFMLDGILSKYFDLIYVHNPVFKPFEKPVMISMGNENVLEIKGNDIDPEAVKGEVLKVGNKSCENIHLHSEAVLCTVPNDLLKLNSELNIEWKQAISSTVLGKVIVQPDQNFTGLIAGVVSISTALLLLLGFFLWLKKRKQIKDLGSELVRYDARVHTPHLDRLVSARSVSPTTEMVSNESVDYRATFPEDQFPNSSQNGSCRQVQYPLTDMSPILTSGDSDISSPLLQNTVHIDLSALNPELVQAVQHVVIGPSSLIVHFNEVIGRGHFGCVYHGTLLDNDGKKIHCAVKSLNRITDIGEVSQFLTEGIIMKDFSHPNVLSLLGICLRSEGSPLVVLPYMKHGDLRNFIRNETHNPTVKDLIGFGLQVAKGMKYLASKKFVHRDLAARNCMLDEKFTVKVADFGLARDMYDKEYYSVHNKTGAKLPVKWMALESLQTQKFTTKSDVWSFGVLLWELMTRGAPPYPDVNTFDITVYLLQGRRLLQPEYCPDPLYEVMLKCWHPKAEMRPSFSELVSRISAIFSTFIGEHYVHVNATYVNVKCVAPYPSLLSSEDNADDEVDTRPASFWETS
Proto-oncogene tyrosine-protein kinase Src, sequence (P12931 2-536 limits assumed): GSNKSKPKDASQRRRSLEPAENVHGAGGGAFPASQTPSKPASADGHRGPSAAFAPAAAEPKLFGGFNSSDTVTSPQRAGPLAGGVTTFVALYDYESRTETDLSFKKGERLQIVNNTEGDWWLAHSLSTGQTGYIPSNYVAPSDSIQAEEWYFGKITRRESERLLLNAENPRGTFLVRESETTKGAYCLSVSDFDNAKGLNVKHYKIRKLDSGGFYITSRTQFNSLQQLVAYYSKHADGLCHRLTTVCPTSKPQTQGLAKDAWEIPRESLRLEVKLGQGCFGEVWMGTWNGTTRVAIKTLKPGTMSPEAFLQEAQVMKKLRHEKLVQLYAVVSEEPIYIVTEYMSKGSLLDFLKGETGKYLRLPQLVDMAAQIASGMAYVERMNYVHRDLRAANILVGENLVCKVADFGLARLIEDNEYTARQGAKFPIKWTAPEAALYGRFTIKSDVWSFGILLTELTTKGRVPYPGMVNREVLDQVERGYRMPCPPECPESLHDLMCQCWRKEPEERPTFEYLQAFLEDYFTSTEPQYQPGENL
RAC-alpha serine/threonine-protein kinase, sequence (P31749 whole entry): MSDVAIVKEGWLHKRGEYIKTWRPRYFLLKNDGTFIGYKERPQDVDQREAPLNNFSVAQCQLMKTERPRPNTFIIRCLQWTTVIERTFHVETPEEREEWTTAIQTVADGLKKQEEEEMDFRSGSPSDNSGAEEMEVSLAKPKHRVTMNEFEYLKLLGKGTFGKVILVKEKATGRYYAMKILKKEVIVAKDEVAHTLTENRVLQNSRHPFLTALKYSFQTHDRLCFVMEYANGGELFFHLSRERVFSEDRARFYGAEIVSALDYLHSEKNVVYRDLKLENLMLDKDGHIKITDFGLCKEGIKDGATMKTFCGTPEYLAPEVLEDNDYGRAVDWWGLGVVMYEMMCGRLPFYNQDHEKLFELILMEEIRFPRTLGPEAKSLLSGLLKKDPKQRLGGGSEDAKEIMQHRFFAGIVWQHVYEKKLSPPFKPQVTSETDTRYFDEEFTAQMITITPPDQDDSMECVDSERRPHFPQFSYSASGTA
Protein-tyrosine kinase 6, sequence (Q13882 whole entry): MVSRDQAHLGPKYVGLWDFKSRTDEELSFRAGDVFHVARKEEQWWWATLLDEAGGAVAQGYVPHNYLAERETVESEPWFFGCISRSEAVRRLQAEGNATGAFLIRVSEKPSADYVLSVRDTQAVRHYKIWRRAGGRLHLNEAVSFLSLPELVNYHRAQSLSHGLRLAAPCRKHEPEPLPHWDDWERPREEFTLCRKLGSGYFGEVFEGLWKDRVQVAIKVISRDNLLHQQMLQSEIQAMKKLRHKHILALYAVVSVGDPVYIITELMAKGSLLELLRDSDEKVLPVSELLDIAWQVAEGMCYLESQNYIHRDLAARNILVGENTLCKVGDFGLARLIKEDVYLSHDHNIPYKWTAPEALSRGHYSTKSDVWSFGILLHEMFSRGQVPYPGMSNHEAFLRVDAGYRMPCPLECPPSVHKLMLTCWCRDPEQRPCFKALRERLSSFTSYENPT

With C[C@H](Oc1ccc2ncccc2c1)c1c(Cl)ccc(F)c1Cl the pIC50 [1] was 5.92, the pIC50 [2] was < 4.30 and the pIC50 [3] was 4.70.

With C[C@@H](Oc1ccc2ncccc2c1)c1c(Cl)ccc(F)c1Cl the pIC50 [4] was 4.85, the pIC50 (Ephrin type-A receptor 2) was < 4.30 and the pIC50 [1] was 6.89. It also gave a pIC50 [2] of 4.64, a pIC50 [3] of 4.66 and a pIC50 [5] of 5.44. For the same compound, the pIC50 [6] was < 4.30, the pIC50 [7] was 4.62 and the pIC50 [8] was 4.34. The pIC50 [9] was < 4.30, the pIC50 [10] was < 4.30 and the pIC50 [11] was < 4.30. The pIC50 [12] was 4.39, the pIC50 [13] was < 4.30 and the pIC50 [14] was < 4.30. The pIC50 [15] was < 4.30, the pIC50 [16] was < 4.30 and the pIC50 (Aurora kinase A) was < 4.30. For the same compound, the pIC50 [17] was < 4.30, the pIC50 [18] was < 4.30 and the pIC50 [19] was < 4.30. The pIC50 [20] was < 4.30, the pIC50 [21] was < 4.30 and the pIC50 [22] was < 4.30.

Work on C[C@@H](Oc1ccc2ncc(/C=C/C(N)=O)cc2c1)c1c(Cl)ccc(F)c1Cl yielded a pIC50 [4] of 6.24, a pIC50 (Ephrin type-A receptor 2) of 5.36 and a pIC50 [2] of 4.96. For the same compound, the solubility [23] was < 13 µg/mL, the pIC50 [5] was 6.35 and the pIC50 [6] was 4.74. The pIC50 [7] was 5.16, the pIC50 [8] was 4.49 and the pIC50 [9] was 4.55. For the same compound, the pIC50 [10] was < 4.30, the pIC50 [11] was 4.85 and the pIC50 [12] was < 4.30. The pIC50 [13] was < 4.30, the pIC50 (Insulin receptor) was < 4.30 and the pIC50 [14] was 4.59. It also gave a pIC50 [15] of 4.49, a pIC50 [16] of 5.00 and a pIC50 (Aurora kinase A) of 5.19. The pIC50 [17] was < 4.30, the pIC50 [18] was < 4.30 and the pIC50 [19] was < 4.30. The pIC50 [24] was < 4.30, the pIC50 [20] was < 4.30 and the pIC50 [21] was < 4.30. The pIC50 [22] was < 4.30.

In the case of CC(Oc1ccc2ncc(CCC(N)=O)cc2c1)c1c(Cl)ccc(F)c1Cl (racemic), the pIC50 [1] was 6.69, the pIC50 [2] was 4.30 and the pIC50 [3] was < 4.30. For the same compound, the pIC50 (MKN-45) was 5.36.

In the case of CC(Oc1ccc2ncccc2c1)c1c(Cl)ccc(F)c1Cl (racemic), the pIC50 [1] was 6.34, the pIC50 [2] was 4.49 and the pIC50 [3] was < 4.30.

In the case of CC(Oc1ccc2ncc(/C=C/C(N)=O)cc2c1)c1c(Cl)ccc(F)c1Cl (racemic), the pIC50 [2] was 4.59, the pIC50 [3] was < 4.30 and the pIC50 (MKN-45) was 6.46.

For CNC(=O)/C=C/c1cnc2ccc(OC(C)c3c(Cl)ccc(F)c3Cl)cc2c1 (racemic), the pIC50 [2] was < 4.30, the pIC50 [3] was < 4.30 and the pIC50 (MKN-45) was 6.62.

With CC(Oc1ccc2ncc(/C=C/CN)cc2c1)c1c(Cl)ccc(F)c1Cl (racemic) the pIC50 [1] was 6.43, the pIC50 [2] was 4.48 and the pIC50 [3] was 4.34. The pIC50 (MKN-45) was 5.37.

For CC(Oc1ccc2ncc(/C=C/C(=O)O)cc2c1)c1c(Cl)ccc(F)c1Cl (racemic), the pIC50 [1] was 7.03, the pIC50 [2] was < 4.30 and the pIC50 [3] was < 4.30. It also gave a pIC50 (MKN-45) of 4.99.

With CC(Oc1ccc2ncc(/C=C/C(=O)N(C)C)cc2c1)c1c(Cl)ccc(F)c1Cl (racemic) the pIC50 [1] was 7.23, the pIC50 [2] was < 4.30 and the pIC50 [3] was < 4.30. For the same compound, the pIC50 (MKN-45) was 6.21.
